Assay [1] addresses T1, 5-hydroxytryptamine receptor 1A (Homo sapiens) (UniProt P08908).
T1 sequence (whole entry): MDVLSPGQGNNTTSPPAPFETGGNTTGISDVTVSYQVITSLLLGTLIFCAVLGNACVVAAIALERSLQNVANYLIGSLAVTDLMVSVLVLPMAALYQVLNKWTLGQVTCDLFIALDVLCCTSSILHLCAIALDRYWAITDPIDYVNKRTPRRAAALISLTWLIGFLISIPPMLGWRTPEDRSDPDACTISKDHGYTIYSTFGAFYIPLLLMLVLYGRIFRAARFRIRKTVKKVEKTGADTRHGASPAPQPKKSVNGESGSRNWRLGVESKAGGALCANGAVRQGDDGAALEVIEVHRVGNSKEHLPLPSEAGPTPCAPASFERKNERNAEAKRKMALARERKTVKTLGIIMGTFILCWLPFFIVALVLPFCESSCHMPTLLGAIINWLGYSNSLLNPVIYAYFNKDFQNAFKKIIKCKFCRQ
As to the kind of experiment: Agonist activity at human cloned 5HT1A receptor expressed in HeLa cell membrane assessed as stimulation of [35S]GTPgammaS binding relative to 5-hydroxytryptamine. Format: functional, cell membranes. In outline: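 Activation measured as [35S]GTPγS binding in membranes from HeLa cells expressing cloned human 5-HT1A receptor. pD2 is the negative log of agonist concentration giving 50% of maximal stimulation, from two to three experiments agreeing within 20%. Efficacy is given relative to 5-HT.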
Background: GTPγS is a poorly hydrolysed GTP analogue; its binding reports G protein activation.

Assay [2] deals with T2, Alpha-1B adrenergic receptor (Homo sapiens, UniProt P35368).
T2 sequence (P35368 whole entry): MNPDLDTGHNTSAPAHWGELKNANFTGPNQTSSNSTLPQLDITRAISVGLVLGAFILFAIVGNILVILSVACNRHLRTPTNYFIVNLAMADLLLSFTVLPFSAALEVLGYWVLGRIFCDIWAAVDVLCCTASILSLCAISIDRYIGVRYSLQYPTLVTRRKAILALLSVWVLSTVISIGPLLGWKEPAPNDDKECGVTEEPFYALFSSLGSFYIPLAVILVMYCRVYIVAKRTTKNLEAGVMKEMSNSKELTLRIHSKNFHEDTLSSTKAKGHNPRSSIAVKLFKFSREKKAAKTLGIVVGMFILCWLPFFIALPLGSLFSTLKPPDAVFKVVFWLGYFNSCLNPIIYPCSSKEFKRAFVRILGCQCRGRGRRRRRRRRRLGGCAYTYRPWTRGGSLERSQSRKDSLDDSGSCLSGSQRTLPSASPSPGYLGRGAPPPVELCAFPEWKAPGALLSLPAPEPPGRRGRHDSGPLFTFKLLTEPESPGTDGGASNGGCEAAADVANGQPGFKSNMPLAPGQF
Nature of the assay: Displacement of [3H]prazosin from human cloned Alpha-1B adrenoceptor expressed in CHO cells. Format: cell-based. The method in brief: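 [3H]prazosin binding to cloned human α1-adrenoceptor subtypes expressed in CHO cell membranes. Affinity reported as pKi for each subtype.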
(Displacement assays read how much labelled ligand stays bound in the presence of the test substance.)

For assay [3], the target named is T1, 5-hydroxytryptamine receptor 1A (Homo sapiens). Nature of the assay: Agonist activity at human cloned 5HT1A receptor expressed in human HeLa cell membrane assessed as stimulation of [35S]GTPgammaS binding. It is filed as functional, cell membranes. In outline: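 Membranes from HeLa cells expressing cloned human 5-HT1A receptor; agonist-stimulated [35S]GTPγS binding measured. pD2 is the negative log of the agonist concentration giving 50% of maximal [35S]GTPγS binding stimulation; values from two to three experiments.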

Assay [4] deals with T3, Alpha-1B adrenergic receptor (Rattus norvegicus) (UniProt P15823).
T3 sequence (whole entry): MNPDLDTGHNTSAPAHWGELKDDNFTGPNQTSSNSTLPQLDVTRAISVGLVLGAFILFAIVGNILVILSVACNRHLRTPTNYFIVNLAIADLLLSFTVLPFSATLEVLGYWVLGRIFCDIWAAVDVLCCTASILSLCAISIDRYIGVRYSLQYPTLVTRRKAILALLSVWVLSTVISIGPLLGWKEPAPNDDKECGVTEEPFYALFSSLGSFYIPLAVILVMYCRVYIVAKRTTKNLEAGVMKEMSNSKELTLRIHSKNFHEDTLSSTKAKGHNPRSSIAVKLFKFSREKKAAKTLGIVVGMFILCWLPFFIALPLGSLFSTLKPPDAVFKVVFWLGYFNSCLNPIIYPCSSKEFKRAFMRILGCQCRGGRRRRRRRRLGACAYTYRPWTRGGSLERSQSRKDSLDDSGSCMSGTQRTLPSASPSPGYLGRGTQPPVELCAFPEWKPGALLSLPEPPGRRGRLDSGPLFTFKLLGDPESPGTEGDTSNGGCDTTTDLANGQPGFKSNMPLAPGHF
Nature of the assay: Antagonist activity at alpha1B adrenoceptor in Wistar rat spleen assessed as inhibition of (-)-phenylephrine-induced contraction after 30 mins. It is filed as functional, tissue-based.

The target in assay [5] is T4, Alpha-1D adrenergic receptor (Rattus norvegicus) (UniProt P23944).
T4 sequence (whole entry): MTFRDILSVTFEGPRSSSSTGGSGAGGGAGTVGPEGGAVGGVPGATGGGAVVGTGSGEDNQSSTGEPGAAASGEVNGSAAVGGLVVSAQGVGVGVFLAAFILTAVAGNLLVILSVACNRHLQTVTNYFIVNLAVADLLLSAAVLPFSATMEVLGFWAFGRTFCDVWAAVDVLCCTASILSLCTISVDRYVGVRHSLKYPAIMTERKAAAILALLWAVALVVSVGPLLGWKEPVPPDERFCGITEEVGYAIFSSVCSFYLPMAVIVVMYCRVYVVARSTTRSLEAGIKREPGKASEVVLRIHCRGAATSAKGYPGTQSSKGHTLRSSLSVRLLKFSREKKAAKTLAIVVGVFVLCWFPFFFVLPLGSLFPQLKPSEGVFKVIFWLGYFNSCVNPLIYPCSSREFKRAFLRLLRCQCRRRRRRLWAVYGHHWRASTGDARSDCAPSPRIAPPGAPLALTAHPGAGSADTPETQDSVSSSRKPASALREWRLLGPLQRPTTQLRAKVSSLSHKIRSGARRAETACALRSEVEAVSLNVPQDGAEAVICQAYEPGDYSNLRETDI
As to the kind of experiment: Antagonist activity at Alpha-1D adrenoceptor in Wistar rat thoracic aorta assessed as inhibition of (-)-noradrenaline-induced contraction after 30 mins. It is filed as functional, tissue-based.

Assay [6] concerns the target T5, Alpha-1A adrenergic receptor (Rattus norvegicus) (UniProt P43140).
T5 sequence (whole entry): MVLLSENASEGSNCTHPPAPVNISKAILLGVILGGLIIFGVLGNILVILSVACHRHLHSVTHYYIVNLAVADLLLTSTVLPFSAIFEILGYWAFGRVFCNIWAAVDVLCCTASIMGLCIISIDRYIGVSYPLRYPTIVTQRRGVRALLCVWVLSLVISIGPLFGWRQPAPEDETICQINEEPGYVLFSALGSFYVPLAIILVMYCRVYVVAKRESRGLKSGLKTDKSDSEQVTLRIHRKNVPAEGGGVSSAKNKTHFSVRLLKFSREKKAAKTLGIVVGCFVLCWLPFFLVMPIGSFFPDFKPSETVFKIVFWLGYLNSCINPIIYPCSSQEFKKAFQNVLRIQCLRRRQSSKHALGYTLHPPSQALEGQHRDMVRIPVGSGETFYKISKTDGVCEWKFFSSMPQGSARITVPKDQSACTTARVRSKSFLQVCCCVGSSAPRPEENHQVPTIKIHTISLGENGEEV
As to the kind of experiment: Antagonist activity at alpha1A adrenoceptor in Wistar rat prostatic vas deferens assessed as inhibition of (-)-noradrenaline-induced contraction after 30 mins. Format: functional, tissue-based.

Another assay deals with PC-3. Nature of the assay: Cytotoxicity against human PC3 cells after 48 hrs by SRB assay. Format: functional. The settings on record: PC-3, 48 h; for CC50: read-out: LC50 (the source's name). The method in brief: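 PC-3 human prostate cancer cells. Growth measured by sulforhodamine B staining following the NCI protocol. […] Values are means of quadruplicate determinations ± standard error (n = 5).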
For orientation: Sulforhodamine B stains cellular protein and so reports cell mass.

Results on 6 compounds are retold here after ChEMBL document CHEMBL1140161, “Structure-activity relationships in 1,4-benzodioxan-related compounds. 9. From 1,4-benzodioxane to 1,4-dioxane ring as a promising template of novel alpha1D-adrenoreceptor antagonists, 5-HT1A full agonists, and cytotoxic agents” (J Med Chem, 2008).

One may read the Ki as the dissociation constant of the complex between target and ligand, obtained from inhibition or displacement. Low values mean higher affinity, high ones lower affinity. What is called pKb is −log10 of the Kb, conventionally taken in molar units. What is called GI50 is the concentration that inhibits growth by half. A lower GI50 goes with greater sensitivity of the cells. Usually TGI stands for the concentration at which net growth stops.

Take `CCCN(CCC)C1CCc2cccc(O)c2C1` (configuration not stated) [8-OH-DPAT]: the %max in assay [1] is 100. In addition, the inhibition constant Ki in assay [2] was more than 1 µM.

As to `NCCc1c[nH]c2ccc(C(N)=O)cc12`, the %max in assay [1] was 96. Besides, the pD2 in assay [3] was found to be 8.45.

With `NCCc1c[nH]c2ccc(O)cc12`, the pD2 in assay [3] is 7.3.

`COc1cccc(OC)c1OCCNCC1COc2ccccc2O1` (configuration not stated): the pKb in assay [4] amounted to 8.16. In addition, in assay [5], the negative logarithm of the Kb (pKb) turned out to be 8.8. Besides, the pKb in assay [6] turned out to be 9.51. In addition, in the assay on PC-3, it took 64.6 µM to inhibit growth by half (GI50), total growth inhibition (TGI) required 199 µM and the CC50 is more than 200 µM.

For the compound `COc1ccccc1N1CCN(CCN2C(=O)CC3(CCCC3)CC2=O)CC1`, the %max in assay [1] stood at 26. The pKb in assay [4] was 7.48. Also, in assay [3], the pD2 was determined as 9.27.

`COc1cc2nc(N3CCN(C(=O)C4COc5ccccc5O4)CC3)nc(N)c2cc1OC` (configuration not stated) [DOXAZOSIN]: in the assay with PC-3, growth was halved (GI50) at 26.9 µM, the concentration for total growth inhibition (TGI) came out at 49 µM and the CC50 was found to be 75.8 µM.
